These results are taken from the EternaBench riboswitch data.

This data set deals with MS2 coat protein. The data set is described as follows: apparent Kd, MS2 coat protein; higher = weaker binding; RNA-MaP array; FMN 200 µM where present. The essentials:
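The apparent Kd is the median of filtered binding-curve fits, one per cluster, to green signal normalised to red-channel RNA signal and control-cluster median Fmax. The clusters were on Illumina sequencing chips, and stalled E. coli RNA polymerase had transcribed the designs on them. Titration used SNAP-549-labelled MS2 coat protein from 0.7 or 1.5 nM, doubling to 3 µM, without and then with constant ligand, in 100 mM Tris-HCl pH 7.5, 80 mM KCl, 4 mM MgCl2, BSA, DTT, yeast tRNA and Tween-20.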

Setting [1] is: designed as: OFF switch for flavin mononucleotide, no ligand.
Where [2] appears, read: ligand present: flavin mononucleotide, designed as: OFF switch for flavin mononucleotide.
[3] abbreviates: designed as: ON switch for flavin mononucleotide, no ligand.
Setting [4] is: ligand present: flavin mononucleotide, designed as: ON switch for flavin mononucleotide.

As to “AGGAGGUCAGGAUAUGCAUGGCGGGACUUGCGUCGUGGCGUGCAGAAGGGACAUGAGGAUCACCCAUGUGGAGC”, the “apparent Kd” value under setting [1] was 66.4 nM and the “apparent Kd” value under setting [2] was determined as 106 nM.

For “GCUUCGGCAGGAUAUACAUGAGGAUCACCCAUGUUGAAGUUGAAGAUCUUCGGCUUCGGUAGAAGGGUUGAAGU”, the “apparent Kd” value reads like this: under setting [1], 38 nM; under setting [2], 32.1 nM.

Regarding “AUAACUGUACGAGGAUAUCCAAGGGCAGCCCUAGGAGAAGGCGUACAUGAGGAUCACCCAUGUACUAUAUGGAGUUCGCUCGUG”, the “apparent Kd” value runs as follows: under setting [1], 30.7 nM; under setting [2], 88.4 nM.

“UGCUGGUGACAGCAUCCAUCAAAACAUGAGGAUCACCCAUGUAGAAGGCUGUACGGUUACCGUACAGAGGAUAUACAAUGAUGC”: the “apparent Kd” value was found to be 15.4 nM under setting [1] and 29.4 nM under setting [2].

With “UGGUACUAGGGAGGAUAUGGGAAGAUACAUGAGGAUCACCCAUGUUUAAGGAUGCCGAGAGGCAACUAGAAGGCCCUAGUACCU”, the “apparent Kd” value is, setting by setting: under setting [3], 851 nM; under setting [4], 97 nM.

Turning to “CAGCGAAAGCUGAAUCUGUAGAGAGAGGAUAUACGUCAUAAGGUGCAAACAUGAGGAUCACCCAUGUAGAAGGCUCUCUACAGU”, the “apparent Kd” value runs as follows: under setting [1], 55.8 nM; under setting [2], 460 nM.

For the sequence “CAGGUAGACUGAGGAUAUACACUAAACAGCUAGUCUAUCUAGCUGCCUACAUGAGGAUCACCCAUGUAGAAGGCAGUCUGCCUG”, the “apparent Kd” value is, setting by setting: under setting [1], 15.8 nM; under setting [2], 18.2 nM.

Turning to “ACAUGCUGCCGGCAGGAUAUCGCUUGGCGGACAUGAGGAUCACCCAUGUGAGAAAGUCGCGCGCGCGAGAAGGGCCAUGGUAUCAG”, the “apparent Kd” value runs as follows: under setting [3], 98.2 nM; under setting [4], 80 nM.

As for “AAAAUUUAUUGAGGAUAUUCAUACACUGUAUACGGAGAAGGCAAACAAUCAUGAGGACAUGAGGAUCACCCAUGUUGUGACCAU”, the “apparent Kd” value runs as follows: under setting [3], 18.5 nM; under setting [4], 12.2 nM.

For the sequence “GGCGGCGCGGGCCACCGCAGAACCAGAAGGACAUGAGGAUCACCCAUGUAACAAAACAGGGCGGUGUAGGAUAUGGCAGGCCCG”, the “apparent Kd” value is, setting by setting: under setting [1], 41.9 nM; under setting [2], 89.5 nM.

Regarding “AACAAACAUGAGGAUCACCCAUGUAAGGAUAUACGAAACAAACAAACAAACAAACAAAGUAGAAGGUACAGGAA”, the “apparent Kd” value runs as follows: under setting [1], 19.4 nM; under setting [2], 18.3 nM.

Regarding “GCCAUCGCAUGAGGAUAUGCUCCCGUUUCGGGAGCAGAAGGCAUGUCAUAAGACAUGAGGAUCACCCAUGUAGUUUAGAUGGCA”, the “apparent Kd” value by setting is: under setting [3], 234 nM; under setting [4], 11.1 nM.

As for “CGAUAGUGUAGUUAUCCGUAGCGAACAUGAGGAUCACCCAUGUAGGAUAUGUUACUAAACUAGUAACAGAAGGGCAUGAGUCUU”, the “apparent Kd” value was 28.6 nM under setting [1] and 75.6 nM under setting [2].

In the case of “GCGAUUGCGUAGAAGGUACAAUAUAAUACAUUGUAAGGAUAUACUUACAUGAGGAUCACCCAUGUUAAUGGAAUUUGCAAUCGC”, the “apparent Kd” value under setting [3] is 18.2 nM and the “apparent Kd” value under setting [4] amounted to 11.9 nM.

On to “GGGAUCACCGUCAGGAUAUGUGACCGUACUAUCGGGCAGAAGGGACAUGAGGAUCACCCAUGUUGUCGUAGACU”, for which the “apparent Kd” value is 20.7 nM under setting [1] and 58.1 nM under setting [2].

On to “AAUAUGAGCUGGAAUAAACCUGAAACAUGAGGAUCACCCAUGUAGGAUAUCAGCACGAUAAGUGCUGAGAAGGACAACCAGCUC”, for which the “apparent Kd” value runs as follows: under setting [1], 14.6 nM; under setting [2], 16.6 nM.

For the sequence “AAGGUCAAGAUAGGAUAUGUUUCAUGAUAGAUAACAGAAGGAUCUAGAACAUGAGGAUCACCCAUGUGGCACAUAGAGUGGUGA”, the “apparent Kd” value reads like this: under setting [3], 429 nM; under setting [4], 441 nM.

As to “AUCGGAUUGUAGAAGGGUGACAUGAGGAUCACCCAUGUUCAAAUGCGUUUUUCGGUAAUUGUUCCACAGGAUAUACUGUCCGAG”, the “apparent Kd” value came out at 675 nM under setting [3] and 139 nM under setting [4].

In the case of “GGGCCGUAGUAGAAGGGAUAUACGAUAGGUAUAUCAGGAUAUACAUGAGGAUCACCCAUGUUCUAACAGUGAUGGUCCUCCCUA”, the “apparent Kd” value was found to be 173 nM under setting [1] and 374 nM under setting [2].

For the sequence “ACCUAGCCCAGGCCCACGGCAUCACAGGAUAUGCCGAUAACAUGAGGAUCACCCAUGUCAACUCCGCAGAAGGGUGAUAUCGUG”, the “apparent Kd” value by setting is: under setting [3], 89.2 nM; under setting [4], 13.5 nM.

Consider “UCGGCGCGAGGAUAUACGUUUGCUUUUUUUCGUUUUUGUGUACAUGAGGAUCACCCAUGUAGAAGGCGCGCCGC”, for which the “apparent Kd” value reads like this: under setting [1], 15.2 nM; under setting [2], 22.4 nM.

As for “UUUACAUGAGGAUCACCCAUGUUAAAAUAAUUAAUUAUAAGUGAGGAUAUAUAAUUUAUAAAAUUGUAGAAGGCACUGGGUAUU”, the “apparent Kd” value runs as follows: under setting [3], 17.4 nM; under setting [4], 21.1 nM.

For the sequence “GGGUACAACGGAGGAUAUCAUGUAAAUACAUGAGGAUCACCCAUGUCGAUGGAGACAUCGGAGAUUGAGAAGGCCGAUGUACCG”, the “apparent Kd” value worked out at 160 nM under setting [3] and 8.88 nM under setting [4].

As for “GCAGGACAUGAGGAUCACCCAUGUUCAAAAUAUAGAGGAUAUGGAUACGGUAUAUCCGAACCAGAAGGCUACCUGC”, the “apparent Kd” value by setting is: under setting [3], 14.6 nM; under setting [4], 14 nM.

Take “ACAUGAGGAUCACCCAUGUUAAGCGAGGAUAUUUCACUGCACAUGAGGUUCGCCCAUGUCCUGCGGAAGAAGGUGCGAAUAAUU”: the “apparent Kd” value runs as follows: under setting [3], 33.4 nM; under setting [4], 17.1 nM.

Take “CGGCGCUGUCGAGAGGAUAUGCGGUGACGGACAUGAGGAUCACCCAUGUUAGCGAUAGCGUUACGGUAGAAGGCUCUACAGUCGC”: the “apparent Kd” value runs as follows: under setting [3], 76.8 nM; under setting [4], 15.4 nM.

As to “GGAGGACAUGAGGAUCACCCAUGUGGAUGGGCGCUAGGAUAUGCGAGAGGGAAGAGUGGAGCAGAAGGAGUGGGUU”, the “apparent Kd” value runs as follows: under setting [3], 50.8 nM; under setting [4], 47.3 nM.

For the sequence “CCGAAACCUCAGAAGGACCACAUGAGGAUCACCCAUGUCAAGCAAAACGGUAGGAUAUGAGGGAAAAGUCGGUGUACCCGACAG”, the “apparent Kd” value turned out to be 8.93 nM under setting [3] and 5.76 nM under setting [4].

On to “AUCAGCUCGUCAGGAUAUACGUCACUUCGUCAGCAGUGUGGUAAGAUCACAUGAGGAUCACCCAUGUAGAAGGGACGAGCUGAU”, for which the “apparent Kd” value runs as follows: under setting [1], 85.7 nM; under setting [2], 310 nM.

As to “GGACAUAAAGUCAGGAUAUUAAGGCGACCACGCGAUGAGAAGGGACAUGAGGAUCACCCAUGUGAUUCGCAUCA”, the “apparent Kd” value reads like this: under setting [1], 115 nM; under setting [2], 101 nM.

For the sequence “AUCAGCUCGUCAGGAUAUACGUCGUGGUAAGAUCACAUGAGGAUCACCCAUGUAGAAGGGACGAGCUGAUAAGCACGAAAGUGC”, the “apparent Kd” value was found to be 745 nM under setting [1] and 47.1 nM under setting [2].

In the case of “UUAUACGUUGAGGAUAUGCGACUGUUUUAAGUUGUAGAAGGCGAUACAUGAGGAUCACCCAUGUUUAUGGGCAU”, the “apparent Kd” value reads like this: under setting [1], 240 nM; under setting [2], 327 nM.

For the sequence “UUGUUGUAUGUAGGAUAUGCAUAUUAUUAUUAUGCAGAAGGACAUGAGGAUCACCCAUGUAUAUUAUUAUUAUAUGUUAUAUAU”, the “apparent Kd” value is, setting by setting: under setting [1], 26 nM; under setting [2], 34.2 nM.

Consider “GAUACACAUGAGGAUCACCCAUGUUAGGAUAUUAGCGGGAAAGCUGUCAAAACGCCGAUGAGAAGGAACAGGAG”, for which the “apparent Kd” value is 40.6 nM under setting [1] and 31.4 nM under setting [2].

Consider “UUACAGUGCGGGUAGGAUAUGUAGGGUGGUACAUGAGGAUCACCCAUGUAUCCACCCUUCGACCGGCAGAAGGGCCUAUCACUGC”, for which the “apparent Kd” value runs as follows: under setting [3], 15.9 nM; under setting [4], 13.6 nM.

Turning to “GGGCCCGGAGGAUAUACAUGAGGAUCACCCAUGUAUCUGGGUCUUAUUGGGCUCGGGUGUAGAAGGCCGGGCCC”, the “apparent Kd” value reads like this: under setting [1], 11.8 nM; under setting [2], 13.8 nM.

With “AUAUUACGAGGAUAUCGUUUUUUUCACAUGAGGAUCACCCAUGUUAUUUAUGUUUCGUUUCGAGAAGGCGUAAGUU”, the “apparent Kd” value under setting [1] was 25 nM and the “apparent Kd” value under setting [2] came to 22.1 nM.

For “GUCAGGUCGUGAGGAUAUACAACACUGCUUCGGCAGUGUAUUAAGAUCACAUGAGGAUCACCCAUGUAGAAGGCACGAGCUGAU”, the “apparent Kd” value runs as follows: under setting [1], 14.1 nM; under setting [2], 210 nM.

“GUGCCUUGGGAGAAGGCCCAAUGUAAAGCAUAGGGAGGAUAUUCAUAUAAUAAAUAAACAUGAGGAUCACCCAUGUGGCACAAA”: the “apparent Kd” value runs as follows: under setting [3], 831 nM; under setting [4], 48.5 nM.

“GUUAGUUAAGGAUAUACAGGGAGCCGCGGCGUCUCGCCGCAACAUGAGGAUCACCCAUGUAGAAGGUGGCCAUU”: the “apparent Kd” value reads like this: under setting [1], 150 nM; under setting [2], 119 nM.

For the sequence “CCCUCACAUGAGGAUCACCCAUGUCAGGAUAUCUCACAUCGGCCUUAGGCCGAUGUCUAGAGAAGGGACGUAUC”, the “apparent Kd” value stood at 22.1 nM under setting [1] and 29.5 nM under setting [2].

Take “UCACGGGACUAAGGAUAUACAUGAACUAUUAUUGUAGAAGGUAGAAUGUUAGAUUAUACACUAAACAUGAGGAUCACCCAUGUU”: the “apparent Kd” value stood at 21.1 nM under setting [1] and 19.6 nM under setting [2].

In the case of “ACGCGUUGGGAGAAGGUACUUUAAUUAGGUUACACAUGAGGAUCACCCAUGUAAGGAUAUCCCAUCGUGUAAUAUUAUACAGCA”, the “apparent Kd” value reads like this: under setting [1], 8.06 nM; under setting [2], 7.39 nM.

Take “UUUUACGUUUCGUAGCAGUGUCAUCGAGAAGGCCCUGACAUGAGGAUCACCCAUGUUGUUACAUGGGAGGAUAUCGAUGAUGGG”: the “apparent Kd” value by setting is: under setting [3], 41.3 nM; under setting [4], 6.93 nM.

Consider “ACAUGCGGAUGAGGAUAUUCAUCCAUGAGGAUAGAAGAAGGCAUACAUGAGGAUCACCCAUGUAUACGCAUGAGGAUCCCUUAU”, for which the “apparent Kd” value is, setting by setting: under setting [1], 23.6 nM; under setting [2], 28.7 nM.

Consider “AAUAUAAAGAGCUGGCUCCAAAUAACAUGAGGAUCACCCAUGUAGGAUAUCAGCACGAUAAGUGCUGAGAAGGACAUCCAGCUC”, for which the “apparent Kd” value amounted to 15 nM under setting [1] and 15.6 nM under setting [2].

Consider “GCGUCAGAAUUAAUUGUGACAUACAGAAGGCAAAAGUUAGGAUUAGACAUGAGGAUCACCCAUGUUGAGGAUAUGUAGAGAAUC”, for which the “apparent Kd” value reads like this: under setting [1], 9.69 nM; under setting [2], 8.52 nM.

On to “CAUACAGUAGUCAGGAUAUUGGAAGAGACACGGAACGAGAAGGGACAUGAGGAUCACCCAUGUAUACUGUAAAG”, for which the “apparent Kd” value was 26.8 nM under setting [1] and 22.6 nM under setting [2].

What is called apparent Kd is a dissociation constant that holds for the conditions of the assay.
